ChEMBL document CHEMBL5653622 (Oncotarget, 2016)
Calls of active or inactive are those of the source. The calls are words filed in the database; no cut-off is given here.

Legend:
[1] = molecular target: Myosin light chain kinase, smooth muscle (Homo sapiens) (UniProt Q15746); test: Inhibition of human SmMLCK assessed as remaining activity at 10 uM in presence of ATP by radiometric kinase assay relative to control
[2] = molecular target: Vascular endothelial growth factor receptor 1 (Homo sapiens, UniProt P17948); test: Inhibition of VEGFR1 (unknown origin) by FRET based Z-LYTE kinase assay
[3] = molecular target: cAMP-dependent protein kinase (PKA) (Homo sapiens) (UniProt P22694+P17612+P22612); test: Inhibition of human PKA assessed as remaining activity at 10 uM in presence of ATP by radiometric kinase assay relative to control; type: protein assay
[4] = molecular target: NUAK family SNF1-like kinase 1 (Homo sapiens, UniProt O60285); test: Inhibition of human NUAK1 by FRET based Z-LYTE kinase assay
[5] = molecular target: Serine/threonine-protein kinase MARK1 (Homo sapiens) (UniProt Q9P0L2); test: Inhibition of human MARK1 assessed as remaining activity at 10 uM in presence of ATP by radiometric kinase assay relative to control
[6] = molecular target: Aurora kinase A (Homo sapiens) (UniProt O14965); test: Inhibition of human AuroraA assessed as remaining activity at 10 uM in presence of ATP by radiometric kinase assay relative to control
Homo sapiens [7] = species: Homo sapiens; test: Inhibition of human VEG-FR assessed as remaining activity at 10 uM in presence of ATP by radiometric kinase assay relative to control
[8] = molecular target: Protein kinase C alpha type (Homo sapiens) (UniProt P17252); test: Inhibition of human PKCa assessed as remaining activity at 10 uM in presence of ATP by radiometric kinase assay relative to control
[9] = AUC (0 to infinity) in BALB/C mouse spleen at 10 mg/kg, iv by LC/MS-MS analysis; type: ADME, organism-based
[10] = molecular target: Ribosomal protein S6 kinase alpha-1 (Homo sapiens, UniProt Q15418); test: Inhibition of human RSK1 assessed as remaining activity at 10 uM in presence of ATP by radiometric kinase assay relative to control
[11] = molecular target: Dual specificity tyrosine-phosphorylation-regulated kinase 3 (Homo sapiens) (UniProt O43781); test: Inhibition of human DYRK3 assessed as remaining activity at 10 uM in presence of ATP by radiometric kinase assay relative to control
[12] = molecular target: Vascular endothelial growth factor receptor 2 (Homo sapiens, UniProt P35968); test: Inhibition of VEGFR2 (unknown origin) by FRET based Z-LYTE kinase assay
[13] = molecular target: Serine/threonine-protein kinase BRSK2 (Homo sapiens) (UniProt Q8IWQ3); test: Inhibition of human BRSK2 assessed as remaining activity at 10 uM in presence of ATP by radiometric kinase assay relative to control
[14] = molecular target: Ephrin type-B receptor 4 (Homo sapiens) (UniProt P54760); test: Inhibition of human EPH-B4 assessed as remaining activity at 10 uM in presence of ATP by radiometric kinase assay relative to control
Homo sapiens [15] = species: Homo sapiens; test: Inhibition of human AMPK at 10 uM in presence of ATP by radiometric kinase assay relative to control
[16] = molecular target: Serine/threonine-protein kinase PAK 5 (Homo sapiens) (UniProt Q9P286); test: Inhibition of human PAK5 assessed as remaining activity at 10 uM in presence of ATP by radiometric kinase assay relative to control
[17] = molecular target: Ribosomal protein S6 kinase alpha-5 (Homo sapiens) (UniProt O75582); test: Inhibition of human MSK1 assessed as remaining activity at 10 uM in presence of ATP by radiometric kinase assay relative to control
[18] = Clearance in BALB/C mouse plasma at 10 mg/kg, po by LC/MS-MS analysis; type: ADME, organism-based
In short: (§1)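 Female BALB/c mice received a single 10mg/kg bolus i.v. or p.o. Plasma (and spleen homogenate) extracted with methanol containing internal standards. Concentrations were measured by LC/MS-MS and PK parameters calculated with modelling software.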

HT-29 [19] = test: Induction of cell cycle arrest in human HT-29 cells assessed as decrease in accumulation of cells at G0/G1 phase at 1 to 5 uM incubated for 24 hrs by BrdU and PI staining based flow cytometry analysis; type: functional; conditions: dose 1-5 µM
In short: (§2)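 HT29 cells exposed for 24h, stained with bromodeoxyuridine and propidium iodide, and cell-cycle distribution measured by flow cytometry.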

[20] = molecular target: Serine/threonine-protein kinase TBK1 (Homo sapiens) (UniProt Q9UHD2); test: Inhibition of human TBK1 assessed as remaining activity at 10 uM in presence of ATP by radiometric kinase assay relative to control
[21] = Cmax in BALB/C mouse spleen at 10 mg/kg, iv by LC/MS-MS analysis; type: ADME, organism-based; in short: as §1
[22] = molecular target: Serine/threonine-protein kinase 26 (Homo sapiens) (UniProt Q9P289); test: Inhibition of human MST4 assessed as remaining activity at 10 uM in presence of ATP by radiometric kinase assay relative to control
[23] = molecular target: Mitogen-activated protein kinase 14 (Homo sapiens) (UniProt Q16539); test: Inhibition of human p38a MAPK assessed as remaining activity at 10 uM in presence of ATP by radiometric kinase assay relative to control
[24] = molecular target: Serine/threonine-protein kinase D1 (Homo sapiens, UniProt Q15139); test: Inhibition of PRKD1 (unknown origin) by 33P radiometric kinase assay
[25] = molecular target: Eukaryotic elongation factor 2 kinase (Homo sapiens) (UniProt O00418); test: Inhibition of human EF2K assessed as remaining activity at 10 uM in presence of ATP by radiometric kinase assay relative to control
[26] = molecular target: Serine/threonine-protein kinase PAK 4 (Homo sapiens) (UniProt O96013); test: Inhibition of human PAK4 assessed as remaining activity at 10 uM in presence of ATP by radiometric kinase assay relative to control
HT-29 [27] = test: Induction of cell cycle arrest in etoposide induced human HT-29 cells assessed as increase in accumulation of cells at S phase at 1 to 5 uM incubated for 24 hrs by BrdU and PI staining based flow cytometry analysis; type: functional; conditions: dose 1-5 µM; in short: as §2
[28] = Toxicity in Emu-Myc driven transgenic mouse transplant model of B-cell lymphoma assessed as change in water consumption at 150 mg/kg, po administered for 9 days; type: organism-based; conditions: in vivo, 216 h, time 9 day
[29] = molecular target: Inhibitor of nuclear factor kappa-B kinase subunit beta (Homo sapiens) (UniProt O14920); test: Inhibition of human IKKb assessed as remaining activity at 10 uM in presence of ATP by radiometric kinase assay relative to control
[30] = molecular target: Proto-oncogene tyrosine-protein kinase Src (Homo sapiens) (UniProt P12931); test: Inhibition of human Src assessed as remaining activity at 10 uM in presence of ATP by radiometric kinase assay relative to control
[31] = molecular target: MAP/microtubule affinity-regulating kinase 3 (Homo sapiens, UniProt P27448); test: Inhibition of human MARK3 assessed as remaining activity at 10 uM in presence of ATP by radiometric kinase assay relative to control

Sequence of Serine/threonine-protein kinase PAK 4 (Homo sapiens) (O96013 whole entry, looked up): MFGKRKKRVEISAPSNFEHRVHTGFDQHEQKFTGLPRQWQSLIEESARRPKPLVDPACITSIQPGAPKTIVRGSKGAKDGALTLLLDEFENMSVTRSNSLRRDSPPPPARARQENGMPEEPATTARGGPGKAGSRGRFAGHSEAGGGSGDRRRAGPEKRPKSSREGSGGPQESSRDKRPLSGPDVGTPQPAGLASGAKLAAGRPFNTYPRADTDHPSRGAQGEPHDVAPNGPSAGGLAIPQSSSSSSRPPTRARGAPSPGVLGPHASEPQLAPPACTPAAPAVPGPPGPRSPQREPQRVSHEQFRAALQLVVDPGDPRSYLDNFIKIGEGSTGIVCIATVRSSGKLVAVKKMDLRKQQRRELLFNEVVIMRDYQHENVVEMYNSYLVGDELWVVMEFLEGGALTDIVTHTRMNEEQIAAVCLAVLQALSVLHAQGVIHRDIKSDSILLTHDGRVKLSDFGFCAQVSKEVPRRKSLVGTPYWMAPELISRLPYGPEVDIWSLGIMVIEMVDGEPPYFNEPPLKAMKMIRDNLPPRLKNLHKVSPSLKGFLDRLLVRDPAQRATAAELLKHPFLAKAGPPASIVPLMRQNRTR
Sequence of NUAK family SNF1-like kinase 1 (O60285 whole entry): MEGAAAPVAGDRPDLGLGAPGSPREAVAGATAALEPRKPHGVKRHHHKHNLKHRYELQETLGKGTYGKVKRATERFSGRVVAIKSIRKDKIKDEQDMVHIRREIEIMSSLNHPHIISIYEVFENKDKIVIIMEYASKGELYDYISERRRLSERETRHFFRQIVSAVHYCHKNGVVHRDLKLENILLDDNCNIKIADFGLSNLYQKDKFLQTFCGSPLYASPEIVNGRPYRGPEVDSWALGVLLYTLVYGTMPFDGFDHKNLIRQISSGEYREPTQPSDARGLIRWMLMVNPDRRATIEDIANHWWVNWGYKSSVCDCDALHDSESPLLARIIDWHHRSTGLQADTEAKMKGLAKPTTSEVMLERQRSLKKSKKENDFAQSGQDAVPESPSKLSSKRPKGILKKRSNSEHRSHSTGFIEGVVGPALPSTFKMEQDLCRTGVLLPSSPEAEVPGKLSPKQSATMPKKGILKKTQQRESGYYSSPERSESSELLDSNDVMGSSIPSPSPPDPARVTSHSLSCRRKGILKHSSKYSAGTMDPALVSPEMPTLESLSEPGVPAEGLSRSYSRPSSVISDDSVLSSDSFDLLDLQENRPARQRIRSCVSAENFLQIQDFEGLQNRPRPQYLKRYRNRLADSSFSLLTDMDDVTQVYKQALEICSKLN
Sequence of Serine/threonine-protein kinase BRSK2 (Homo sapiens) (Q8IWQ3 whole entry): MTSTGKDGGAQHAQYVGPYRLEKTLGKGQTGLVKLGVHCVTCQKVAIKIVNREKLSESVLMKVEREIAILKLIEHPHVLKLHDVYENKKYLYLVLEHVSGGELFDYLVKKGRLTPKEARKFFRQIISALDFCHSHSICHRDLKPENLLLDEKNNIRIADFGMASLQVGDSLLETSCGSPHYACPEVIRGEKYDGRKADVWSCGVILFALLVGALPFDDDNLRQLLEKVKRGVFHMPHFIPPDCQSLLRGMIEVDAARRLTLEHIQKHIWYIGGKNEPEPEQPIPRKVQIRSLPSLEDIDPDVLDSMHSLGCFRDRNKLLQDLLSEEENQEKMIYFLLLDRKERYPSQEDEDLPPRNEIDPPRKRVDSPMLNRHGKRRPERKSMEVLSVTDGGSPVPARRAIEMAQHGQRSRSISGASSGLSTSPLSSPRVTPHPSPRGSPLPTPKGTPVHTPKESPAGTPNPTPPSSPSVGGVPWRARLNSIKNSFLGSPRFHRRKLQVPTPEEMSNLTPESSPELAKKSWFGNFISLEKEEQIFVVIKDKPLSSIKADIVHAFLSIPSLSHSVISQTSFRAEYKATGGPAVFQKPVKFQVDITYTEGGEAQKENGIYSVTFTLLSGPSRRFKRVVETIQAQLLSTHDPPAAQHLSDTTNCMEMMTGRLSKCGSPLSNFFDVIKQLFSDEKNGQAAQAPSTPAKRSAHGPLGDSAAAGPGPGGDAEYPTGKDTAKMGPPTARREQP
Sequence of Eukaryotic elongation factor 2 kinase (Homo sapiens) (O00418 whole entry): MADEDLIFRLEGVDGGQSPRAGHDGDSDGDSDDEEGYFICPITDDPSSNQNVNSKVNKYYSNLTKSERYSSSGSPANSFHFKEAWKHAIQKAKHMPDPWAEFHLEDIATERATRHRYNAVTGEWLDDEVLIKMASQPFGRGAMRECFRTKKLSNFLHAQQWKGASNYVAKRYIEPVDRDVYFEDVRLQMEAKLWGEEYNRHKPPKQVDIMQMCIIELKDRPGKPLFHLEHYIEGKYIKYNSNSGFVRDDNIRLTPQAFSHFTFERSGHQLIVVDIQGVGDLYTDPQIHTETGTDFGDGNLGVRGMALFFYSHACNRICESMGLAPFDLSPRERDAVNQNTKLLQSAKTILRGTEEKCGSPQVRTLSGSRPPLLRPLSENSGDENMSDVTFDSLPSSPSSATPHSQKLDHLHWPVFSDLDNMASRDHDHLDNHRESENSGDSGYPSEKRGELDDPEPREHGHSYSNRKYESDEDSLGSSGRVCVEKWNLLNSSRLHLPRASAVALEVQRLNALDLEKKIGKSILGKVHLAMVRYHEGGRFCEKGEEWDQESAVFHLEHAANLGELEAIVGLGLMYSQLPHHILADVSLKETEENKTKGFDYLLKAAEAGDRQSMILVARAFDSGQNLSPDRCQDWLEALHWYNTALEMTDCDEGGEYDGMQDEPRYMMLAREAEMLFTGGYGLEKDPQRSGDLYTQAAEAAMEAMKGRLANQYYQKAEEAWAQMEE
Sequence of Vascular endothelial growth factor receptor 2 (P35968 whole entry): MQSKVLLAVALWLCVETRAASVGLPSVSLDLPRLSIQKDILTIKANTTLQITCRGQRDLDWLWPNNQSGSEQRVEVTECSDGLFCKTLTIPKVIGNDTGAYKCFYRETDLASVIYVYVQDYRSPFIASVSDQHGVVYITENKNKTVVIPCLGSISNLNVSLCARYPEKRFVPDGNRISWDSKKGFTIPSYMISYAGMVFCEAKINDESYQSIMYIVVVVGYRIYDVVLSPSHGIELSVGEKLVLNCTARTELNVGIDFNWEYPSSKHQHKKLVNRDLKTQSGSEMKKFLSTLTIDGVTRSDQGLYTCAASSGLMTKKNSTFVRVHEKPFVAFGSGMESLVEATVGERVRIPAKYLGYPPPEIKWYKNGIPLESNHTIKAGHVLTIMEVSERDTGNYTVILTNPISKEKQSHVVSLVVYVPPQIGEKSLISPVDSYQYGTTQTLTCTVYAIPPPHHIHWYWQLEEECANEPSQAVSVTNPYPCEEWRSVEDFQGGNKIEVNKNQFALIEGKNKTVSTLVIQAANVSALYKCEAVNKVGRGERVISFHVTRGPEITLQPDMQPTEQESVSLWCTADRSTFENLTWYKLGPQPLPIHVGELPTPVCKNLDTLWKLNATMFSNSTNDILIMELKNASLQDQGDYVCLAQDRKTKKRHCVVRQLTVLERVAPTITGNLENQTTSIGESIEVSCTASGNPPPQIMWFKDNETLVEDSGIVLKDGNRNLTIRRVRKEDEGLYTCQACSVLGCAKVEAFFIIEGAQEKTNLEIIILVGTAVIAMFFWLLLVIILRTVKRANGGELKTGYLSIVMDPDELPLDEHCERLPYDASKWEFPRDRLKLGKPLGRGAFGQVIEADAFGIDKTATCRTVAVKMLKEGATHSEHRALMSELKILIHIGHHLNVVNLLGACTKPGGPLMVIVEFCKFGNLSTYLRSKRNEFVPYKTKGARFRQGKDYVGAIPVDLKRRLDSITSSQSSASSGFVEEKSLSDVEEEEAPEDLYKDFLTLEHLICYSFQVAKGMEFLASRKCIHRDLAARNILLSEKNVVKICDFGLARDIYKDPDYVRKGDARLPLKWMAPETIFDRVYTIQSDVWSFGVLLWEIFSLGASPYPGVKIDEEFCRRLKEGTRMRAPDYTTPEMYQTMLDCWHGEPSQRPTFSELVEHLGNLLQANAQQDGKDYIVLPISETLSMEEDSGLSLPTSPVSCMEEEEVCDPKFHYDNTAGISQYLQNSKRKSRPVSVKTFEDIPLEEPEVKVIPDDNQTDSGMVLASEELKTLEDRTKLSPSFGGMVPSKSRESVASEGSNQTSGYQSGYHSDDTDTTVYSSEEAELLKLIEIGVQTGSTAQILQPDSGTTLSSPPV
Sequence of Ephrin type-B receptor 4 (Homo sapiens) (P54760 whole entry): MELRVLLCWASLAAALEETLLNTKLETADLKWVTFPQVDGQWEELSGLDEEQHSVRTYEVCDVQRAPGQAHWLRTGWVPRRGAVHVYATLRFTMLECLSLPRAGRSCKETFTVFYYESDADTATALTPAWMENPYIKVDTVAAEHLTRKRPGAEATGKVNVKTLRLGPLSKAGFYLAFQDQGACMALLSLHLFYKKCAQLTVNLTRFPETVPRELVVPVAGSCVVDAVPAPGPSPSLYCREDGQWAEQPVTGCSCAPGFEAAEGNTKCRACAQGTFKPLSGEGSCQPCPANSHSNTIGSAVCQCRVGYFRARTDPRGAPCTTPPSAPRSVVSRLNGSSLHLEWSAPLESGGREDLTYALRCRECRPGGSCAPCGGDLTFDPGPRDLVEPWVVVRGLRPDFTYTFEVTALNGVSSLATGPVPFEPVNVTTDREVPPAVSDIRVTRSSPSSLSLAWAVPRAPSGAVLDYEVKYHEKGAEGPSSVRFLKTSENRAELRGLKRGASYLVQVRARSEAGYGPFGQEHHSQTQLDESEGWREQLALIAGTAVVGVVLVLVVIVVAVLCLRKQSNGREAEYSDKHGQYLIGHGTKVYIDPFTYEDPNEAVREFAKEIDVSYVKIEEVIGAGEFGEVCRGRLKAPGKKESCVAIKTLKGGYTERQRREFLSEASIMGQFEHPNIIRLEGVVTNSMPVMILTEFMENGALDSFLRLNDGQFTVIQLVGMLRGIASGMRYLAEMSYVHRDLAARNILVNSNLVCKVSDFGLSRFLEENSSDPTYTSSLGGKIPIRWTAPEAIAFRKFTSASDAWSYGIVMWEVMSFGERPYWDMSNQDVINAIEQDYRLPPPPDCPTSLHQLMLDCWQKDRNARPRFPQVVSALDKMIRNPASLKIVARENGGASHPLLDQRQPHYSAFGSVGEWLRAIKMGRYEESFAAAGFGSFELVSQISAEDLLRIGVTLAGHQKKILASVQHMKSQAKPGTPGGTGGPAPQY

Activity [1]: 84%
IC50 [2]: 15800 nM
Activity [3]: 93%
IC50 [4]: 711 nM
Activity [5]: 43%
Activity [6]: 75%
Activity (Homo sapiens [7]): 13%
Activity [8]: 82%
AUC(0-inf) [9]: 262 µM·h
Activity [10]: 7%
Activity [11]: 24%
IC50 [12]: 2100 nM
Activity [13]: 35%
Activity [14]: 81%
inhibition (Homo sapiens [15]): 68%
Activity [16]: 70%
Activity [17]: 30%
CL/F [18]: 36 mL/min/kg
Activity [20]: 71%
Cmax [21]: 44.7 µM
Activity [22]: 44%
Activity [23]: 120%
IC50 [24]: 298 nM
Activity [25]: 98%
Activity [26]: 49%
Activity [29]: 91%
Activity [30]: 93%
Activity [31]: 13%
Compound: N#Cc1cnc(Nc2cc(NC[C@H]3CNCCO3)c(C(F)(F)F)cn2)cn1 [SRA-737]
Activity (HT-29 [19]): Active
Activity (HT-29 [27]): Active
Activity [28]: Non-Toxic
